# Test results as given in ChEMBL document CHEMBL2417367 (Bioorg Med Chem, 2013).
# Columns and labels:
# [1] = target: Epidermal growth factor receptor (Homo sapiens, UniProt P00533); assay: Inhibition of EGFR (unknown origin) using poly(Glu,Tyr) as substrate after 30 mins by HTRF assay
# Summary of the method: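 HTRF kinase assay with purified kinase protein on precoated poly(Glu,Tyr) 4:1 substrate (20 µg/mL). Buffer was 50 mM HEPES pH 7.0 with DTT, MgCl2, MnCl2 and 0.1% NaN3, plus ATP added from a 10 mM solution. Compounds were in 1% DMSO. Reaction ran 30 min at 25 °C and was stopped with Streptavidin-XL665 and TK antibody-cryptate. Read at 320/615 nm; % inhibition from max/min controls, IC50 from inhibition curves.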
# MKN-45 = assay: cells; conditions: Homo sapiens, MKN-45, 72 h
# SMMC-7721 = assay: cells; conditions: Homo sapiens, SMMC-7721, 72 h
# cells = conditions: Homo sapiens, U-87 MG, 72 h
# HT-29 = assay: cells; conditions: Homo sapiens, HT-29, 72 h
# A549 = assay: Cytotoxicity against human A549 cells after 72 hrs by MTT assay; format: functional, cell-based; conditions: A549, 72 h
# [2] = target: Macrophage-stimulating protein receptor (Homo sapiens, UniProt Q04912); assay: Inhibition of RON (unknown origin) using poly(Glu,Tyr) as substrate after 30 mins by HTRF assay
# Summary of the method: (§1)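 HTRF kinase assay on plates precoated with poly(Glu,Tyr) 4:1 (20 µg/mL). ATP was added as a 10 mM solution in 50 mM HEPES pH 7.0 buffer with DTT, MgCl2, MnCl2 and 0.1% NaN3. Compounds were in 1% DMSO, and purified kinase started the reaction (30 min, 25 °C). Streptavidin-XL665/TK antibody cryptate stopped it, read at 320/615 nm. Inhibition was scaled to enzyme and no-enzyme controls; IC50 from curves.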
# [3] = target: Platelet-derived growth factor receptor alpha (Homo sapiens, UniProt P16234); assay: Inhibition of PDGFRalpha (unknown origin) using poly(Glu,Tyr) as substrate after 30 mins by HTRF assay; summary of the method: as §1
# Sequence of Platelet-derived growth factor receptor alpha (P16234 whole entry): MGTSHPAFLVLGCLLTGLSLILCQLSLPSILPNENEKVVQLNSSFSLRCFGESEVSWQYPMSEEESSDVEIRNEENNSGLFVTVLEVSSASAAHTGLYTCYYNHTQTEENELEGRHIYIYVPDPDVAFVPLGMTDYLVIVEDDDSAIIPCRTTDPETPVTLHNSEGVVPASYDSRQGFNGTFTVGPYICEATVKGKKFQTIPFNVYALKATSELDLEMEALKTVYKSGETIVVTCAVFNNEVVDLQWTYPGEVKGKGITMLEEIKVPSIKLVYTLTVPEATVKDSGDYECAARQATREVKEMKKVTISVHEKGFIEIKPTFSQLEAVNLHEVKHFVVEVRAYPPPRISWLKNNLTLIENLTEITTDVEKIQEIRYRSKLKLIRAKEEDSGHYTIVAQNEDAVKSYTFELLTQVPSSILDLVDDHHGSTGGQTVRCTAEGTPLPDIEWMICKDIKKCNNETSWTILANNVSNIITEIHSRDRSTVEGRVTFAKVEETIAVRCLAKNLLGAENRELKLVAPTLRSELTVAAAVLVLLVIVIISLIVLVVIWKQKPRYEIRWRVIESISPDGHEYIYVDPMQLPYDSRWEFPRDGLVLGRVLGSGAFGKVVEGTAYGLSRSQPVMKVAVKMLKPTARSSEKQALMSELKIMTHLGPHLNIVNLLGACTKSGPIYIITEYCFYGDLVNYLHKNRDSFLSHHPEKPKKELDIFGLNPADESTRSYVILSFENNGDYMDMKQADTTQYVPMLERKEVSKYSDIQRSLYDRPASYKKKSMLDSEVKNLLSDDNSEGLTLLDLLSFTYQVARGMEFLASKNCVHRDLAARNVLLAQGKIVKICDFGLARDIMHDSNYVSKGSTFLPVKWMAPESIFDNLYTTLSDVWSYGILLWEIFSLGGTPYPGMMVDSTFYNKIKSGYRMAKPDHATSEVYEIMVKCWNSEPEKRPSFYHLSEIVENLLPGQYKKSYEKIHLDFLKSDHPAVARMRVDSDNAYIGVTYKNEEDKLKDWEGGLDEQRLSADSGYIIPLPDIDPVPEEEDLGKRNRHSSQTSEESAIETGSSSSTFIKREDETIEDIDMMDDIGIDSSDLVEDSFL
# NCI-H460 = assay: cells; conditions: Homo sapiens, NCI-H460, 72 h
# [4] = target: Mast/stem cell growth factor receptor Kit (Homo sapiens, UniProt P10721); assay: Inhibition of c-KIT (unknown origin) using poly(Glu,Tyr) as substrate after 30 mins by HTRF assay; summary of the method: as §1
# Sequence of Mast/stem cell growth factor receptor Kit (P10721 whole entry): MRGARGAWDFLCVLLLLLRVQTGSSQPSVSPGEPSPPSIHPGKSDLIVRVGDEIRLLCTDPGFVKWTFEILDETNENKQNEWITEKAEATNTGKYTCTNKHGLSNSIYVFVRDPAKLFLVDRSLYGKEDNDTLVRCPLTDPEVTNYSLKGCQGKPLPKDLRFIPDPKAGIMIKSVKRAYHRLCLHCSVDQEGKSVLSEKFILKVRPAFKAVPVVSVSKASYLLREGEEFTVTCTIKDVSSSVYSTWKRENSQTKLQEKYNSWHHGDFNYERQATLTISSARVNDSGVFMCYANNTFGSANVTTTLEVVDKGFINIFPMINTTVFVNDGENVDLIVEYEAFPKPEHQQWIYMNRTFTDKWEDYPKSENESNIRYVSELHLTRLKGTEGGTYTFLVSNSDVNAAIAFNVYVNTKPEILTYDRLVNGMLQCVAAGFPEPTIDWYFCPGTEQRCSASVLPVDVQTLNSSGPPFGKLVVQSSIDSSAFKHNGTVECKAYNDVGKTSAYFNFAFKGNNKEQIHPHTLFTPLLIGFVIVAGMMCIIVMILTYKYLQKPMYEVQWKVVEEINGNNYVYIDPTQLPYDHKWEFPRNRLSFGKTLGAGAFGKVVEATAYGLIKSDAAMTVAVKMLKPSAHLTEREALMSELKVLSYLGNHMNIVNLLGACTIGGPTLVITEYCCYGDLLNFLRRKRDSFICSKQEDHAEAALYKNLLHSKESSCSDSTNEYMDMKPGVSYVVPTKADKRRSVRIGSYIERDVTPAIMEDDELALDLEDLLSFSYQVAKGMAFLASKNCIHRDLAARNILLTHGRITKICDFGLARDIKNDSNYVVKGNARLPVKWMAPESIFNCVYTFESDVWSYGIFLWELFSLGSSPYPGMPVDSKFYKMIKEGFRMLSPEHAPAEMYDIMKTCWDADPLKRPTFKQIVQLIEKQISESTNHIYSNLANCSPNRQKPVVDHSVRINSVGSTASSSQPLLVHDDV
# [5] = target: Vascular endothelial growth factor receptor 2 (Homo sapiens, UniProt P35968); assay: Inhibition of KDR (unknown origin) using poly(Glu,Tyr) as substrate after 30 mins by HTRF assay; summary of the method: as §1
# Sequence of Vascular endothelial growth factor receptor 2 (P35968 whole entry): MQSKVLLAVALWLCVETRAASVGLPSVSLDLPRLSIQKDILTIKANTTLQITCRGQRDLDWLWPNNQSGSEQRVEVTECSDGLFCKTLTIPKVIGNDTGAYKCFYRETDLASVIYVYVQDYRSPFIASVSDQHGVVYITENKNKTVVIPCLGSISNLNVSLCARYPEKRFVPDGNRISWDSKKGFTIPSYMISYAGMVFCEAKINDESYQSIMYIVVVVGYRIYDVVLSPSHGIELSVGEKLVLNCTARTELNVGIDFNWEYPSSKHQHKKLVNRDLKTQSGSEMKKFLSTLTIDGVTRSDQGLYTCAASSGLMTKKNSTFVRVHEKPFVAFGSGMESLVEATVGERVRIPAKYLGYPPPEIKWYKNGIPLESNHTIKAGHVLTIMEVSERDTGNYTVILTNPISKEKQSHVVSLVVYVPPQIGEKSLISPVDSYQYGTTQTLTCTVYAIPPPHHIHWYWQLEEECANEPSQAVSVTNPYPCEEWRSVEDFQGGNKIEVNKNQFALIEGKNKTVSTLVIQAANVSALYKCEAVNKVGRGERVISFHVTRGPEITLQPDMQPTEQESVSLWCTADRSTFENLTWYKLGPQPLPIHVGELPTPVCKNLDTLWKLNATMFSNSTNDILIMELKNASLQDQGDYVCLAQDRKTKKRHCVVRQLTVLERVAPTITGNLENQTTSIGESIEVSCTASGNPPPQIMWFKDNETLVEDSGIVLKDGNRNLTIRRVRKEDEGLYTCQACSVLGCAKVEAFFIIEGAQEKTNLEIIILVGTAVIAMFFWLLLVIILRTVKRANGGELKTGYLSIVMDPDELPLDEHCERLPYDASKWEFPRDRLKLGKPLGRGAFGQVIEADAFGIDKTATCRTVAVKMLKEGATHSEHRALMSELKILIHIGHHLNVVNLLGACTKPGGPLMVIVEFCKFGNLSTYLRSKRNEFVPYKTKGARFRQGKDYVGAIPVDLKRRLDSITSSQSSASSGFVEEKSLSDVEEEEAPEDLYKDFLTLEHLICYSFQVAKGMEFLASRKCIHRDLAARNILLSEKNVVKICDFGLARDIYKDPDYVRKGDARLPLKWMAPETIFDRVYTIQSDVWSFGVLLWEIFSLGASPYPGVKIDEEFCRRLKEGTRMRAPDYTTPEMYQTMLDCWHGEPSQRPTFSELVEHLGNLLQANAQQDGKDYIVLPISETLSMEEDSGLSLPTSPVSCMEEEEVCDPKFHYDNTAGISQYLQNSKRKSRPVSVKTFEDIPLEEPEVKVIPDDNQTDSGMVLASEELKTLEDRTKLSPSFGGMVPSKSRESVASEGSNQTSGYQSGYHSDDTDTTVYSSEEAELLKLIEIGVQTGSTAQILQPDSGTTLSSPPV
# MDA-MB-231 = assay: Cytotoxicity against human MDA-MB-231 cells after 72 hrs by MTT assay; format: functional, cell-based; conditions: MDA-MB-231, 72 h
# Summary of the method: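 Cells were grown in MEM with 10% FBS. About 4×10^3 cells per well were seeded and incubated 24 h at 37 °C in 5% CO2. Compounds were then added at set final concentrations for 72 h. MTT (final 5 µg/mL) was added for 4 h at 37 °C, and formazan was dissolved in DMSO and read at 492 nm against a 630 nm reference. Each line was tested three times; IC50 is mean ± SD.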
# [6] = target: T1, Receptor-type tyrosine-protein kinase FLT3 (Homo sapiens, UniProt P36888); assay: Inhibition of FLT-3 (unknown origin) using poly(Glu,Tyr) as substrate after 30 mins by HTRF assay; summary of the method: as §1
# T1 sequence (P36888 whole entry): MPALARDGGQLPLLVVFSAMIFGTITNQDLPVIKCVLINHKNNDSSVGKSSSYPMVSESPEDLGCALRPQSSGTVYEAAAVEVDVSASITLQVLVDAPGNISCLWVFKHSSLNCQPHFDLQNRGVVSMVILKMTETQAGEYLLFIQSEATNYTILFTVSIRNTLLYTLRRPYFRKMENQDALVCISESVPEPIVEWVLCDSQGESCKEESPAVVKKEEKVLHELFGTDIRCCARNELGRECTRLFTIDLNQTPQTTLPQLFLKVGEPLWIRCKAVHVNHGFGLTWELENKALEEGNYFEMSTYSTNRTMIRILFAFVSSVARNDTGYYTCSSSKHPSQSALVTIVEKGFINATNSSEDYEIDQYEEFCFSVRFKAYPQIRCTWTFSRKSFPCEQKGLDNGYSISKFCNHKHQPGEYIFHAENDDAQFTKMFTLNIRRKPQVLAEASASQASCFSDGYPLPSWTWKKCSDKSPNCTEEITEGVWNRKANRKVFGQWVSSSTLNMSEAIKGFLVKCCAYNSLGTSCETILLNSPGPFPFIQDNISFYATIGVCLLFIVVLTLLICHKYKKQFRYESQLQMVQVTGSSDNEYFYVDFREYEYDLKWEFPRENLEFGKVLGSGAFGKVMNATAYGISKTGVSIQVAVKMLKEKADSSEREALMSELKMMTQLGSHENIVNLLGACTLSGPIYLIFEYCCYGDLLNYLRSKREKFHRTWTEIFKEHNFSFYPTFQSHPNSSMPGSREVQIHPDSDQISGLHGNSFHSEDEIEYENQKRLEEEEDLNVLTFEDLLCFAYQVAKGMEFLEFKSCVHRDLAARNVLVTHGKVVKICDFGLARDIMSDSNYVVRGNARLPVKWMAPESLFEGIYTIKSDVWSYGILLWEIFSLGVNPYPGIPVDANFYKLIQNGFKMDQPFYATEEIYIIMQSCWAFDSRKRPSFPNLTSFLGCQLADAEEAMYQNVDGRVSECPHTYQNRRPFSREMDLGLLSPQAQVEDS
# Sequence of Epidermal growth factor receptor (P00533 whole entry): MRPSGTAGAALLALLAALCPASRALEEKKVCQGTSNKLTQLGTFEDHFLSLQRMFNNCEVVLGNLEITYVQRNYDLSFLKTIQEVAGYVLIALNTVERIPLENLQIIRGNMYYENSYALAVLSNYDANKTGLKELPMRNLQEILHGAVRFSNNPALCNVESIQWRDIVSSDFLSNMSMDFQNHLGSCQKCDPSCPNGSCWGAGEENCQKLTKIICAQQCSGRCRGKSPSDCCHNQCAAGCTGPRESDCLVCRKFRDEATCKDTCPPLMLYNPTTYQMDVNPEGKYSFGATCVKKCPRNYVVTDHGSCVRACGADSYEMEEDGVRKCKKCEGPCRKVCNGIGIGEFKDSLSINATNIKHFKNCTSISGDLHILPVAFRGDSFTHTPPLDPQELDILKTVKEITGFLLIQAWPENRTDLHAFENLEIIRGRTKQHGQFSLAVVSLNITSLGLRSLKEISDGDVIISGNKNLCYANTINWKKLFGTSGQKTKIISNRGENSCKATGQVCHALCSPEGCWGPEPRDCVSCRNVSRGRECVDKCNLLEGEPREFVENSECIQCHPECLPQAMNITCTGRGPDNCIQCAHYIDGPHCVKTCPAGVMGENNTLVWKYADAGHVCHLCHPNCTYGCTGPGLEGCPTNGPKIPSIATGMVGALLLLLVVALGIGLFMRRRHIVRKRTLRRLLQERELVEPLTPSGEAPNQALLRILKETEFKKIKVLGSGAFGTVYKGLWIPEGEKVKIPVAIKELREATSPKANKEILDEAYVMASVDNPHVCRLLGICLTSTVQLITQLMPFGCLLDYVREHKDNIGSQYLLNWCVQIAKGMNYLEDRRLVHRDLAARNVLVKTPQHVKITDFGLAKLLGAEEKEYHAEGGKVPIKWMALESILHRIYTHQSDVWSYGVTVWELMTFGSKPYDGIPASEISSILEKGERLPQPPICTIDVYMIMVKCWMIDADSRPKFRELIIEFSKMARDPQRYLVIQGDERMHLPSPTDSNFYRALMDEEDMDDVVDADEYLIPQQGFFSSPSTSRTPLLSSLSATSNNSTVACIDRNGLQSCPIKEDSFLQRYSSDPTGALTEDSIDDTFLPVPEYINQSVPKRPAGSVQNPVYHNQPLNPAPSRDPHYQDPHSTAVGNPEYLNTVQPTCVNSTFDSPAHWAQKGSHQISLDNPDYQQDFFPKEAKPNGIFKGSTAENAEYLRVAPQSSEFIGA
smiles,measurement,setting,value
COc1cc2c(Oc3ccc(NC(=O)N/N=C/c4ccc(F)cc4F)cc3F)ccnc2cc1OCCCN1CCC(C)CC1,IC50,[1],> 100000 nM
same,IC50,MKN-45,510 nM
same,IC50,SMMC-7721,290 nM
same,IC50,cells,9.7 nM
same,IC50,HT-29,80 nM
same,IC50,A549,80 nM
same,IC50,[2],18.7 nM
same,IC50,[3],390 nM
same,IC50,NCI-H460,57 nM
same,IC50,[4],230 nM
same,IC50,[5],690 nM
same,IC50,MDA-MB-231,1100 nM
same,IC50,[6],380 nM
